Active and inactive are the calls of the source. No cut-off for these calls is given here.
Experiments:
[1] = system: Mus musculus; assay: Effect on behavioral changes in 8 weeks old MitoPark mouse striatum assessed as dopamine level at 30 mg/kg/day administered for 3 weeks by HPLC analysis; type: functional
In short: (§1)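 Striatum from MitoPark mice on diet targeting 30 mg/kg/day or vehicle diet (wild-type littermate controls) was homogenized by sonication in 0.1 M acid at 0.1 g/mL. Samples were held 60 min at 4 °C and centrifuged. Dopamine, DOPAC and HVA were measured by HPLC with electrochemical detection against a 3,4-DHBA internal standard and standard curves. Mean ± SEM.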

[2] = biological target: Leucine-rich repeat serine/threonine-protein kinase 2 (Mus musculus) (UniProt Q5S006); assay: In vivo inhibition of LRRK2 in 20 weeks old MitoPark mouse kidney assessed as reduction in pSer935 LRRK2 level at 30 mg/kg/day administered for 15 weeks by Western blotting analysis; type: functional, organism-based
Chain of Leucine-rich repeat serine/threonine-protein kinase 2 (Mus musculus) (Q5S006 whole entry): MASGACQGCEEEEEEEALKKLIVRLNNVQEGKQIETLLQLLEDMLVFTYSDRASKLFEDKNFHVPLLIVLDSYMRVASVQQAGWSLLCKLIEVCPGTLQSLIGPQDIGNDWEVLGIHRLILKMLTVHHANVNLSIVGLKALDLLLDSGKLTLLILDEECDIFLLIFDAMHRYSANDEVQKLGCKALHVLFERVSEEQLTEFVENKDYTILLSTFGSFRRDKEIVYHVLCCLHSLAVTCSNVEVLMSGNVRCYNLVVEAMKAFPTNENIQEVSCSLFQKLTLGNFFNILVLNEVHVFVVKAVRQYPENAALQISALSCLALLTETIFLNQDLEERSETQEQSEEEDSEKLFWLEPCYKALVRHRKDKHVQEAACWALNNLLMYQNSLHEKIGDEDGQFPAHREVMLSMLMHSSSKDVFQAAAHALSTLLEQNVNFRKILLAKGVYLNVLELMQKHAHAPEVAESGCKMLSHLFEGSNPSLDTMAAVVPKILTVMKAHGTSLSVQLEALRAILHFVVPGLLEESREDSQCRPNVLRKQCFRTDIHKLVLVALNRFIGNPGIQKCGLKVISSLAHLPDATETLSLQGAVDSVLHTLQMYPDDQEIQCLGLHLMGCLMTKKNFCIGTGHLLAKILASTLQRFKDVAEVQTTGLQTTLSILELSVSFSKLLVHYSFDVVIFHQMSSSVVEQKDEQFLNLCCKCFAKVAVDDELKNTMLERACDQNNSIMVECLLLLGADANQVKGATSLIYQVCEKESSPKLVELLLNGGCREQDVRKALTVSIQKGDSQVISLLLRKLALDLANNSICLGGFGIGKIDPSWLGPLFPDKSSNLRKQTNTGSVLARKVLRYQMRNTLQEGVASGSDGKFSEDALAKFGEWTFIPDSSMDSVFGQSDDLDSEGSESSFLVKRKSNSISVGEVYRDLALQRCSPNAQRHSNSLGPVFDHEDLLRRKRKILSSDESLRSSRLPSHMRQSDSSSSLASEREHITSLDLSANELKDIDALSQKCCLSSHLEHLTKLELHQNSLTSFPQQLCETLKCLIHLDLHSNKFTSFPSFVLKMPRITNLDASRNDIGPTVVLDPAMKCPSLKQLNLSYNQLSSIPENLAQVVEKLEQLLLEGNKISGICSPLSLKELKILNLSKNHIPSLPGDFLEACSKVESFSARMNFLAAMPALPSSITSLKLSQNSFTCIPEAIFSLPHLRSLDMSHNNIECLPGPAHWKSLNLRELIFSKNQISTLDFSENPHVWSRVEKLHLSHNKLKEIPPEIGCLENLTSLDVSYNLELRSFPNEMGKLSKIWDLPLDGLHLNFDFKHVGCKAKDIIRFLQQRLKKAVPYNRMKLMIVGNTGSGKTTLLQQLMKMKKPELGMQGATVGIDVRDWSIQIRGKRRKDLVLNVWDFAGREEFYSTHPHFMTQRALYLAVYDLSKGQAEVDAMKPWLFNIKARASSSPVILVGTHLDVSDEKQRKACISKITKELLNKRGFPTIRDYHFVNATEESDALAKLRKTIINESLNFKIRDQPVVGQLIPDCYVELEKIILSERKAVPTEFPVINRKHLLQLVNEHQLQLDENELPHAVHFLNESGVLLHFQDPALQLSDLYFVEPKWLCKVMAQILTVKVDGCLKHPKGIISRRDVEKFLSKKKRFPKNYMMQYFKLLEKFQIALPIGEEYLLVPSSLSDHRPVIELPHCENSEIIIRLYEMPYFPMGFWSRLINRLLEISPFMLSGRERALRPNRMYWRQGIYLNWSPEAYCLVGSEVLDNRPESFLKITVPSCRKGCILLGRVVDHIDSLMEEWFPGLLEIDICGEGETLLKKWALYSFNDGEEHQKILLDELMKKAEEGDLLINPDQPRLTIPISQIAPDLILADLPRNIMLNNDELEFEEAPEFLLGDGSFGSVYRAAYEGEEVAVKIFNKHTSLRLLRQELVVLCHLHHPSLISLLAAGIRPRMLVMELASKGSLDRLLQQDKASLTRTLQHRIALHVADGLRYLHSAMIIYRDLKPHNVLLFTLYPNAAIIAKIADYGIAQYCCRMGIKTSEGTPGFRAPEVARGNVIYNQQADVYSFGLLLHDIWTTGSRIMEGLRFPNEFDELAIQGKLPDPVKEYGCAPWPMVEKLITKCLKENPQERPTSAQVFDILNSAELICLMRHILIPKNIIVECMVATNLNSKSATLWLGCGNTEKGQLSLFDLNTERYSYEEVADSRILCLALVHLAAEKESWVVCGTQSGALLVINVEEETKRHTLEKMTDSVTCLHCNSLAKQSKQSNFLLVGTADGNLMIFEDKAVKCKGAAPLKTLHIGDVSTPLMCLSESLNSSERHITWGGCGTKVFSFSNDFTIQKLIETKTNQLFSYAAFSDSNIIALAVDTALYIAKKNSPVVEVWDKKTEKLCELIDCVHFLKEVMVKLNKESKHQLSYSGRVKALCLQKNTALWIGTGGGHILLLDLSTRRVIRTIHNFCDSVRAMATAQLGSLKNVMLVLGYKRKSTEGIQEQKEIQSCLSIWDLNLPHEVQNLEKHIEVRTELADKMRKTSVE
In short: (§2)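 MitoPark mice on drug-containing diet targeted to 30 mg/kg/day from 5 weeks of age, with the diet reformulated every 3 weeks to hold the target. Untreated-diet MitoPark and wild-type littermate controls. Killed by CO2 at 20 weeks of age. Lung and kidney taken from 5 mice per group for pSer935 and total LRRK2 immunoblots.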

[3] = system: Mus musculus; assay: Effect on behavioral changes in 14 weeks old MitoPark mouse striatum assessed as dopamine level at 30 mg/kg/day by HPLC analysis; type: functional; in short: as §1
[4] = MRT in C57Bl/6 mouse at 10 mg/kg, po measured after 480 mins by LC-MS/MS analysis; type: ADME, organism-based; conditions: in vivo
In short: (§3)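 Male C57Bl/6 mice (20-25 g) given a single IV dose (2 mg/kg) or oral dose (10 mg/kg). Blood was sampled at 5, 15, 30, 60, 120, 240, 360 and 480 min and plasma prepared by centrifugation. Plasma drug levels were measured by LC/MS/MS. Values are mean (CV%), N=3.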

[5] = system: Mus musculus; assay: Effect on behavioral phenotype in MitoPark mouse at baseline assessed as higher rearing behavior at 30 mg/kg/day administered for 3 weeks and measured after 60 mins; type: functional, organism-based
In short: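 MitoPark mice, 5 weeks old, were allocated by baseline 60-min LMA to untreated diet or diet targeting 30 mg/kg/day (reformulated every 3 weeks). Wild-type littermates received vehicle diet. Body weight and food intake were recorded weekly. 60-min LMA (distance, rearing) was run at 8, 11, 14 and 17 weeks of age.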

[6] = biological target: Leucine-rich repeat serine/threonine-protein kinase 2 (Mus musculus) (UniProt Q5S006); assay: In vivo inhibition of LRRK2 in C57Bl/6 mouse brain assessed as total LRRK2 protein level at 3 to 120 mg/kg administered for 11 days and measured for 4 to 24 hrs by Western blotting analysis; type: functional, organism-based; conditions: dose 3-120 mg/kg, time 11.0 day
In short: (§4)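 Male C57Bl/6 mice, singly housed on a reversed light cycle. Fed drug diet targeted to 3, 10, 30, 60 or 120 mg/kg/day (assuming 3 g/day intake), or untreated diet, for 11 days. Killed 4, 8 or 24 h after dark-cycle onset, n = 5 per group. Cortex immunoblotted for pSer935/total LRRK2 and total LRRK2/GAPDH. Total LRRK2 detected with MJFF2 antibody.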

[7] = biological target: Leucine-rich repeat serine/threonine-protein kinase 2 (Mus musculus) (UniProt Q5S006); assay: In vivo inhibition of LRRK2 in C57Bl/6 mouse brain assessed as reduction in pSer935 LRRK2 at 10 to 120 mg/kg administered for 11 days and measured for 8 to 24 hrs by Western blotting analysis; type: functional, organism-based; conditions: dose 10-120 mg/kg, time 11.0 day; in short: as §4
[8] = Unbound fraction in C57Bl/6 mouse plasma; type: ADME, cell-free
In short: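 Plasma and brain binding were determined by equilibrium dialysis at 1 μM.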

[9] = Unbound brain concentration in C57Bl/6 mouse at 10 mg/kg, po administered for 1 hr; type: ADME, organism-based; conditions: in vivo
[10] = Unbound plasma concentration in C57Bl/6 mouse administered for 11 days and measured after 24 hrs; type: ADME, cell-free; conditions: 264 h, time 11 day
In short: (§5)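 Male C57Bl/6 mice, singly housed on a reversed 12 h light cycle, were fed diet formulated to give 3, 10, 30, 60 or 120 mg/kg/day (assumes 3 g/day intake) or untreated diet for 11 days. Body weight and food intake were monitored. Spontaneous locomotion and rearing were recorded over 60 min. On day 11, mice were euthanized 4, 8 or 24 h after dark onset and plasma and brain drug levels measured; n = 5 per group.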

[11] = biological target: Sodium-dependent noradrenaline transporter (Homo sapiens, UniProt P23975); assay: Inhibition of norepinephrine transporter (unknown origin)
Chain of Sodium-dependent noradrenaline transporter (P23975 whole entry): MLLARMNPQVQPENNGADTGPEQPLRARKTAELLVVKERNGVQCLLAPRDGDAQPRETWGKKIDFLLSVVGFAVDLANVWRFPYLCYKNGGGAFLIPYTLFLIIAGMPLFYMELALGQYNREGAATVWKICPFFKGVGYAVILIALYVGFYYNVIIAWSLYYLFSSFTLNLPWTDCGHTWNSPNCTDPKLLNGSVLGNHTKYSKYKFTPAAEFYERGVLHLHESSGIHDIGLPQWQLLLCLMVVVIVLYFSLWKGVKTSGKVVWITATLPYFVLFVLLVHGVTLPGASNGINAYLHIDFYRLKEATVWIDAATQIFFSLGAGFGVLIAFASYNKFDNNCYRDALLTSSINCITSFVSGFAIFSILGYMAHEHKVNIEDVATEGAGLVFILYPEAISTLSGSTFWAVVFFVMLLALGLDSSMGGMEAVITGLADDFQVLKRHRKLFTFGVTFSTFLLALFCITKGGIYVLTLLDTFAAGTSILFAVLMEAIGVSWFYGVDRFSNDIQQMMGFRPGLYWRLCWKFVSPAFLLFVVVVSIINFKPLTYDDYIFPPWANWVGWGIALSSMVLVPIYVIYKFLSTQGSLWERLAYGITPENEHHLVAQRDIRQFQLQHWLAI
In short: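 Radioligand binding selectivity screen was run at 10 μM, mean of three determinations. Where inhibition exceeded 50%, full concentration-displacement curves were run in triplicate and IC50 was obtained by nonlinear least-squares regression.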

[12] = biological target: Dual specificity protein kinase CLK2 (Homo sapiens, UniProt P49760); assay: Inhibition of CLK2 (unknown origin)
Chain of Dual specificity protein kinase CLK2 (P49760 whole entry): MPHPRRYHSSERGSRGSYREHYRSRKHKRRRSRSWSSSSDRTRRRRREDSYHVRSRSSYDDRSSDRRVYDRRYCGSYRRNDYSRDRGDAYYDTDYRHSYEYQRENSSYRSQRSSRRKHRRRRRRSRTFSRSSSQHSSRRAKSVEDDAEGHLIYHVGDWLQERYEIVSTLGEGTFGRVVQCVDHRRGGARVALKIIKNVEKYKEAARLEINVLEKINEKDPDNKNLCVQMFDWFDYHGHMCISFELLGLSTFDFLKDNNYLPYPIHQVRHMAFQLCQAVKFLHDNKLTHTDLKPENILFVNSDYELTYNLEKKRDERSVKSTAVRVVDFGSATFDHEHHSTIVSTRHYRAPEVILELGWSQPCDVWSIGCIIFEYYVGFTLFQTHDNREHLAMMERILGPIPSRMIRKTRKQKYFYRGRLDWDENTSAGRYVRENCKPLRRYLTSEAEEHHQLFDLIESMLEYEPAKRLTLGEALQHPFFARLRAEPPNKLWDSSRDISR

[13] = biological target: Leucine-rich repeat serine/threonine-protein kinase 2 (Mus musculus) (UniProt Q5S006); assay: In vivo inhibition of LRRK2 in C57Bl/6 mouse kidney assessed as total LRRK2 protein level at 10 to 120 mg/kg administered for 11 days and measured after 8 hrs by Western blotting analysis; type: functional, organism-based; conditions: dose 10-120 mg/kg, time 11.0 day
In short: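 Same 11-day in-diet design in male C57Bl/6 mice: 3-120 mg/kg/day or untreated diet, killed 4, 8 or 24 h after dark-cycle onset, n = 5 per group. Kidneys dissected for Western blot of pSer935 and total LRRK2, with total LRRK2 detected by MJFF-2 antibody.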

[14] = AUC in C57Bl/6 mouse at 2 mg/kg, iv measured after 480 mins by LC-MS/MS analysis; type: ADME, organism-based; conditions: in vivo; in short: as §3
[15] = biological target: Leucine-rich repeat serine/threonine-protein kinase 2 (Mus musculus) (UniProt Q5S006); assay: In vivo inhibition of LRRK2 in MitoPark mouse brain assessed as total LRRK2 protein level in presence of MJFF-2 antibody by Western blotting analysis; type: functional, organism-based
In short: (§6)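 MitoPark mice fed diet targeted to 30 mg/kg/day, or untreated diet, from 5 weeks of age. Cortex collected after 3, 9 or 15 weeks of treatment, n = 10 per group. Blots probed for pSer935 LRRK2, total LRRK2 (MJFF-2 antibody) and GAPDH. pSer935 reported relative to vehicle-diet MitoPark mice.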

[16] = system: Mus musculus; assay: Effect on behavioral changes in 14 weeks old MitoPark mouse striatum assessed as HVA level at 30 mg/kg/day by HPLC analysis; type: functional; in short: as §1
[17] = biological target: Leucine-rich repeat serine/threonine-protein kinase 2 (Mus musculus) (UniProt Q5S006); assay: In vivo inhibition of LRRK2 in MitoPark mouse assessed as reduction in pSer935 LRRK2 at 30 mg/kg administered for 15 weeks and measured after 24 hrs by Western blotting analysis relative to control; type: functional, organism-based; in short: as §6
[18] = Toxicity in C57Bl/6 mouse assessed as lower food intake measured after 1 to 3 days; conditions: in vivo, time 1-3 day; in short: as §5
[19] = biological target: Leucine-rich repeat serine/threonine-protein kinase 2 (Mus musculus) (UniProt Q5S006); assay: In vivo inhibition of LRRK2 in 20 weeks old MitoPark mouse lung assessed as reduction in pSer935 LRRK2 level at 30 mg/kg/day administered for 15 weeks by Western blotting analysis; type: functional, organism-based; in short: as §2
[20] = biological target: Leucine-rich repeat serine/threonine-protein kinase 2 (Mus musculus) (UniProt Q5S006); assay: In vivo inhibition of LRRK2 in C57Bl/6 mouse brain assessed as decrease in pSer935 LRRK2 measured after 1 hr by Western blotting analysis; type: functional, organism-based; conditions: dose 1-100 mg/kg, route po
In short: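 Male C57Bl/6 mice, 20-25 g. Single oral dose of 1-100 mg/kg suspended in 30% Captisol (10 mL/kg), or vehicle, given 1 h before CO2 euthanasia. Cortex frozen on dry ice and pSer935 LRRK2 read by Western blot. n = 5 per group.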

[21] = system: Mus musculus; assay: Effect on behavioral changes in 8 weeks old MitoPark mouse striatum assessed as TH level at 30 mg/kg/day administered for 3 weeks by […] relative to control; type: functional

inhibition [2]: Active | MRT [4]: 11 h | inhibition [6]: inactive | inhibition [7]: Active | fraction unbound [8]: 0.008 | Drug uptake(free) [9]: 25.4 nM | Drug uptake(free) [10]: Active | IC50 [11]: 3.8 µM | IC50 [12]: 0.605 µM | inhibition [13]: Active | AUC at 8 h [14]: 664 nM·h | inhibition [15]: inactive | inhibition [17]: > 90% | inhibition [19]: Active | inhibition [20]: Dose-Dependent Effect
SMILES: C[C@@H]1CN(c2cc(-c3n[nH]c4ccc(OC5(C)CC5)cc34)ncn2)C[C@H](C)O1 [MLi-2]
Activity [1]: 1114 ng/g | Activity [3]: 1105 ng/g | Activity [5]: Active | Activity [16]: 323.7 ng/g | Activity [18]: Toxic | Activity [21]: 49.89%

From ChEMBL document CHEMBL5653623 (J Pharmacol Exp Ther, 2015)
